Bioassay records deposited in PubChem BioAssay by The Scripps Research Institute Molecular Screening Center.
Sampled rows, rich in hits. Any-hit rate of the full collection: about 2.6%.
SIAE inh: blocks human sialic acid acetylesterase; Q9HAT2; SIAE FP-Rh probe binding, fluorescence polarization; inhibition, % at 9.66 µM; 370,000 tested, 0.69% active;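 active means inhibition above a cutoff: mean of compounds within the control limits plus 3 SD of those, cut at about 17% in these data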
TCR-CD3 inh: inhibitors of human TCR-CD3 interaction. TAMRA-labeled TCR probe fluorescence, biochemical. AID 651800. inhibition, % at 9.4 µM. 360,000 tested, 0.37% active; in the data active means inhibition above about 19%;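 further: recombinant mutant TCR 2C K166C tagged with TAMRA read by polarization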
HTRA1 inhibitor: inhibitors of human serine peptidase HTRA1. Q92743. recombinant HTRA1, FP-rhodamine activity-based probe, fluorescence polarization. inhibition, % at 5.96 µM. 340,000 tested, 0.5% active. AID 504803; in the data active means inhibition above about 36%
ABHD4 inh: inhibitors of mouse ABHD4; Q8VD66; purified mABHD4, FP-Rh probe fluorescence polarization; inhibition, % at 8.92 µM; 370,000 tested, 0.54% active; AID 720543;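 active means inhibition exceeding the mean over every tested compound plus 3 SD, cut at about 30% in these data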
Target sequence (Q8VD66 whole entry, looked up): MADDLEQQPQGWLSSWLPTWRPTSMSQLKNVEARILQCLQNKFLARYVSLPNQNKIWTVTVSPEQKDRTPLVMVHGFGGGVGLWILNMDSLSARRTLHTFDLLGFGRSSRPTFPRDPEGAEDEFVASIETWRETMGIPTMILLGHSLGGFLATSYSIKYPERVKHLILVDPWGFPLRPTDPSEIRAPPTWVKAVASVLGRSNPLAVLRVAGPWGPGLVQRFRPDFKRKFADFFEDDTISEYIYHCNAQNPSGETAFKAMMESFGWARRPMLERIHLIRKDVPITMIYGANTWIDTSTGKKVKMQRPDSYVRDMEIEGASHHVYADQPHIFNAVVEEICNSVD
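Test system: mouse ABHD4 enzyme, wild type. Reagent: FP-Rh fluorescent activity-based probe, added after compound pre-incubation. Timing: pre-incubation 45 min, probe exposure 60 min, at 25 °C. Technique: FP readout, ex 525 nm / em 598 nm. Benchmarks: high control S159A mutant with DMSO, low control median of compound wells.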
PRMT1 FP inh: PRMT1 (human) inhibition, primary screen | recombinant PRMT1, activity-based probe fluorescence polarization | inhibition, % at 2.79 µM | 370,000 tested, 1.3% active | AID 652257;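 active means inhibition above about 21% made by adding two undisclosed values, limit read from the data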
ABHD4 confirm: ABHD4 (mouse) inhibition, FP confirmation. 1,800 tested, 55% active. AID 720658. purified mABHD4, FP-Rh probe fluorescence polarization. inhibition, % at 8.92 µM. shares compounds with ABHD4 inh;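 active means mean inhibition across replicates above the hit cutoff set in the primary screen, cut at about 30% in these data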
Numbers stand for hits; – = inactive; · = no result shown.

SMILES | SIAE inh | TCR-CD3 inh | HTRA1 inhibitor | ABHD4 inh | PRMT1 FP inh | ABHD4 confirm
O=C(O)c1ccc(N/N=C/c2cn(Cc3ccccc3F)c3ccccc23)cc1 | – | – | – | 46.4 | – | 68.7
Cc1nn(-c2ccccc2)c(Cl)c1/C=N/Nc1ccc(S(=O)(=O)Nc2ccccc2C(=O)O)cc1[N+](=O)[O-] | 17.6 | – | – | 41.9 | – | 62.0
c1ccc(-c2nnc(-c3ccco3)o2)cc1 | – | – | – | – | – | ·
CC(=NNC(=S)SCc1ccccc1)c1ccccn1 | – | – | – | 55.7 | – | –
CCN(CC)C(=O)[C@H]1CC(CC(=O)NC/C=C(\C)CCC=C(C)C)C(=O)N2CCc3c([nH]c4ccccc34)[C@]12C (stereo partly specified) | – | – | – | – | – | ·
Cc1ccc2nc(-c3ccc(C#N)cc3)c(Cc3cccc(F)c3)n2c1 | – | – | · | – | – | ·
CCC(=O)N(Cc1ccco1)c1nc(-c2cc(OC)ccc2OC)cs1 | – | – | – | 49.1 | – | 57.8
CCOC(=O)C1=C(COC(=O)COc2ccc(OCC)cc2)NC(=O)NC1C (stereo unspecified) | – | – | – | – | – | ·
C[C@H]1CN([C@@H](C)CO)S(=O)(=O)c2ccc(Br)cc2O[C@H]1CN(C)Cc1ccccc1 | – | – | – | 75.4 | – | –
O=C(CSc1nnc(-c2ccco2)c(-c2ccco2)n1)Nc1ccccc1 | – | – | – | 50.8 | 47.8 | 38.9
Cc1cccc(C(=O)NNC(=O)c2c(O)c3ccccc3n(C)c2=O)c1 | – | – | – | – | – | ·
CCN1C(=O)[C@H]2[C@@H](c3ccc(C)cc3)N[C@]3(CCCN(CCC(C)C)C3=O)[C@H]2C1=O | – | – | – | – | – | ·
CSc1ccc(C=NNc2ccc(S(=O)(=O)Nc3ccccc3C(=O)O)cc2[N+](=O)[O-])cc1 | – | – | – | 32.2 | – | 77.5
Cn1c(Cc2cccs2)nnc1SCC(=O)Nc1ccc2c(c1)OCCO2 | – | · | · | – | – | ·
Cc1ccc(CNC(=O)[C@@H](NC(=O)C2CCN(C(=O)[C@@H](N)CC(C)C)CC2)C(C)C)cc1 | – | – | – | – | – | ·
CSc1nnc(-c2ccco2)c(-c2ccco2)n1 | – | – | – | 39.9 | 59.3 | 46.2
CCn1cc(/C=C(\NC(=O)c2ccccc2F)C(=O)NCCN2CCOCC2)c2ccccc21 | – | – | – | – | – | ·
C=CCCC1CN(Cc2ccc(OC)cc2)S(=O)(=O)c2c(Oc3ccc(C)cc3)cccc2O1 (stereo unspecified) | – | – | · | – | – | ·
C=CCOc1ccc(C=NNc2ccc(S(=O)(=O)Nc3ccccc3C(=O)O)cc2[N+](=O)[O-])cc1OC | – | – | – | 50.1 | – | 59.1
O=C1C[C@@H](O)[C@H](O)c2cccc(O)c21 | – | · | · | 34.7 | – | –
CC(=O)NC(c1ccc(C)cc1)c1cc([N+](=O)[O-])c2cccnc2c1O (stereo unspecified) | – | – | – | – | – | ·
COC(=O)c1ccc2nc(C3CCCCC3)c(Cc3ccccc3C(F)(F)F)n2c1 | – | – | · | – | – | ·
COCc1cn(-c2cccc(-c3noc4c3C(=O)N(CC(=O)N3CCOCC3)CC4)c2)nn1 | – | · | · | 32.2 | – | –
Cc1ccc2c(c1)-c1c(ssc1=S)C(C)(C)N2C(=O)c1ccco1 | – | – | – | – | – | ·
CCCCCn1c(CN2CCN(C)CC2)nc2c1c(=O)n(C)c(=O)n2C | – | – | – | 30.0 | – | –
SMILES | SIAE inh | TCR-CD3 inh | HTRA1 inhibitor | ABHD4 inh | PRMT1 FP inh | ABHD4 confirm
CCCN(CCC)c1cc(=O)nc2ccccn12 | – | – | · | – | – | ·
CC(C)CSc1n[nH]c(=S)s1 | – | – | – | – | – | ·
CCOc1cccc(C=NNc2ccc(S(=O)(=O)Nc3ccccc3C(=O)O)cc2[N+](=O)[O-])c1O | – | – | – | 61.9 | – | 66.1
CS(=O)c1ccccc1O (stereo unspecified) | – | – | – | – | – | ·
COc1cccc(=O)c2c(C)n(-c3ccc(C(=O)O)cc3)c(C)c12 | – | – | – | 30.2 | – | –
Clc1ccc(/C=N/c2c(-c3ccco3)nc3ccccn23)cc1 | – | – | – | 40.9 | – | –
COc1ccc(-n2c(C)c3c(OC)cccc(=O)c3c2C)cc1 | – | – | – | – | – | ·
CCCn1nnnc1SCC(=O)N1CCCC1 | – | – | – | – | – | ·
Cc1cc(/C=C2/C(=O)NN(c3ccccc3)C2=O)c(C)n1-c1ccc(O)cc1 | – | – | – | 34.1 | – | –
O=S(=O)(CS(=O)(=O)c1ccccc1Br)c1ccccc1Br | – | – | · | – | – | ·
Cc1cccc(C(=O)Nc2sc(-c3ccccc3)cc2C(=O)O)c1 | – | – | – | 51.2 | – | 52.6
CO/N=C(\C(=O)N[C@@H]1C(=O)N2C(C(=O)O)=C(COC(N)=O)CS[C@H]12)c1ccco1 | – | – | – | – | – | ·
Cc1nc2nc(C)n(CCN3CCOCC3)c(=O)c2c(-c2cccc([N+](=O)[O-])c2)c1C(=O)CCCCCCCCCCN1CCC(c2ccccc2)(c2ccccc2)CC1 | – | – | – | 30.1 | – | 39.1
CCC(CC)C1C(C#N)=C(N)Oc2cc(C)oc(=O)c21 (stereo unspecified) | – | – | – | – | – | ·
CC(Sc1ccc(S(=O)(=O)N2CCN(C)CC2)cn1)C(=O)NC1CCCCC1 (stereo unspecified) | – | – | – | – | – | ·
COc1ccc(/C=N/Nc2cc(C)nc3ccc(OC)cc23)c(OC)c1 | – | – | – | 30.7 | – | 50.8
CCOC(=O)c1sc(N/N=C/c2ccc(N(C)C)cc2)nc1C | – | – | – | 31.5 | – | –
O=C(Nc1ccc(-c2csc(Nc3ccc(Cl)cc3)n2)cc1)c1cc([N+](=O)[O-])cc(C(F)(F)F)c1 | – | – | – | – | – | ·
Oc1ccc2ccccc2c1N=Nc1ccccn1 | – | – | – | 49.9 | – | 53.2
Cc1cc(/C=C2\SC(=S)NC2=O)c(C)n1-c1ccc(O)cc1 | – | – | – | 35.4 | – | 43.7
O=C(O)CCCCCNC(=O)c1ccc(C(=O)NCCCCCC(=O)O)cc1 | – | – | – | 63.1 | – | –
CCOc1ccc(-n2c(C)cc(/C=N\NC(=O)CC(=O)NC3CCCCC3)c2C)cc1 | – | – | – | – | – | ·
O=[N+]([O-])c1ccc(O)c(/C=N/n2cnc3ccccc32)c1 | – | – | – | – | – | ·
N#C/C(C(N)=O)=c1/ccc2c(c1)N1C3=C(CCCC3)CC3CCCCC31N=2 (stereo unspecified) | – | – | · | 49.2 | – | 49.3
CCOc1cc(/C=N\NC(=O)c2ccc(NC(=O)C(C)(C)C)cc2)ccc1OC(=O)c1ccc(C)cc1 | – | – | – | – | – | ·
O=C1C(Cl)=C(N2CCCC2)C(=O)N1c1ccc(F)cc1 | – | – | – | – | – | ·
CCOc1cc(N2CCOCC2)c(OCC)cc1NC(=O)CN1CCc2ccccc2C1 | – | – | – | 30.9 | – | –
